Experimental data pooled from the literature.
Lines come from different studies, so protocols differ.
Sample: plasma

C#Cc1cccc(Nc2ncnc3cc(OCCOC)c(OCCOC)cc23)c1  AUC(0-t) (human; oral; 100 mg; patients): 21.9 µM·h
CNCC[C@H](Oc1cccc2ccccc12)c1cccs1  AUC(0-t) (female human; oral; 30 mg; multiple doses, once daily): 135 ng·h/mL
CO[C@H]1CC[C@H](N2C(=O)CNc3ncc(-c4ccc(C(C)(C)O)nc4)nc32)CC1  AUC(0-t) (human; oral; 7.5 mg; patients): 319 ng·h/mL
CC(C)(O)c1ccccc1-c1ccc2[nH]c(/C=C/c3ccc(C(F)(F)F)cc3)nc2c1  AUC(0-t) (male human; oral; 225 mg; single dose, fasted): 5740 ng·h/mL
COc1cc2c(Nc3ccc(Br)cc3F)ncnc2cc1OCC1CCN(C)CC1  AUC(0-t) (human; oral; 85 mg/m²; multiple doses, patients): 15500 ng·h/mL
CC(C)c1nc(N(C)S(C)(=O)=O)nc(-c2ccc(F)cc2)c1/C=C/[C@@H](O)C[C@@H](O)CC(=O)O  AUC(0-t) (human; oral; 20 mg): 48.6 ng·h/mL
Nc1cc(C(F)(F)F)c(-c2cc(N3CCOCC3)nc(N3CCOCC3)n2)cn1  AUC(0-t) (human; oral; 25 mg/day; patients): 2060 ng·h/mL
COc1cc(N2CCC(N3CCN(C)CC3)CC2)ccc1Nc1ncnc(Nc2ccccc2S(=O)(=O)C(C)C)n1  AUC(0-t) (human; oral; 325 mg; multiple doses, patients): 23100 ng·h/mL
Oc1cc(O)c2c(c1)O[C@@H](c1ccc(O)c(O)c1)[C@@H](O)C2  AUC(0-t) (human; oral; 30 mg; single dose): 6.9 ng·h/mL
O=C(/C=C/c1cccc(S(=O)(=O)Nc2ccccc2)c1)NO  AUC(0-t) (human; intravenous; 1900 mg/m²; patients): 72100 ng·h/mL
CO[C@@H]1[C@H](OC(=O)N2CC(CCN3CCOCC3)C2)CC[C@]2(CO2)[C@H]1[C@@]1(C)O[C@@H]1CC=C(C)C  AUC(0-t) (human; subcutaneous; 0.6 mg; single dose, healthy volunteers): 1.21 ng·h/mL
COc1cc2c(cc1OC)CN(CCc1ccc(NC(=O)c3cc(OC)c(OC)cc3NC(=O)c3cnc4ccccc4c3)cc1)CC2  AUC(0-t) (human; intravenous; 1.5 mg/kg; patients): 10.5 µM·h
FC(F)(F)c1ccc(CNc2ccc(Cc3c[nH]c4ncc(Cl)cc34)cn2)cn1  AUC(0-t) (human; oral; 1200 mg; multiple doses, patients): 29500 ng·h/mL
CC(C)n1cc(C#N)c2cc(-n3cc(C(=O)O)cn3)ccc21  AUC(0-t) (male human; oral; 600 mg; single dose, fasted, healthy volunteers): 98800 ng·h/mL
Cc1nc(NC(=O)N2CCC[C@H]2C(N)=O)sc1-c1ccnc(C(C)(C)C(F)(F)F)c1  AUC(0-t) (human; oral; 90 mg; patients): 7600 ng·h/mL
C[C@@H](Oc1ccc(S(C)(=O)=O)cc1C(=O)N1C[C@@H]2C[C@]2(c2cc(C(F)(F)F)on2)C1)C(F)(F)F  AUC(0-t) (human; oral; 25 mg; fasted): 10.8 µM·h
CCCCC1=NC2(CCCC2)C(=O)N1Cc1ccc(-c2ccccc2S(=O)(=O)Nc2noc(C)c2C)c(COCC)c1  AUC(0-t) (human; oral; 200 mg; single dose, fasted, healthy volunteers): 58100 ng·h/mL
C[C@@H](Nc1cc(F)cc(F)c1)c1cc(C(=O)N(C)C)cc2c(=O)cc(N3CCOCC3)oc12  AUC(0-t) (human; oral; 180 mg; single dose, patients): 6710 ng·h/mL
CCOc1ccc(Cc2cc([C@@H]3S[C@H](CO)[C@@H](O)[C@H](O)[C@H]3O)c(OC)cc2C)cc1  AUC(0-t) (male human; oral; 5 mg; single dose, fasted, healthy volunteers): 1650 ng·h/mL
CCOc1cc2ncc(C#N)c(Nc3ccc(OCc4ccccn4)c(Cl)c3)c2cc1NC(=O)/C=C/[C@H]1CCCN1C  AUC(0-t) (human; oral; 80 mg; single dose): 357 ng·h/mL
CCNCCCNC/C=C\CNCCCNCC  AUC(0-t) (human; intravenous; 50 mg; patients, infusion): 79.8 ng·h/mL
O=C(O)C[C@H](O)C[C@H](O)/C=C/c1c(C2CC2)nc2ccccc2c1-c1ccc(F)cc1  AUC(0-t) (human; oral; 2 mg; single dose, fasted, healthy volunteers, tablet): 243 ng·h/mL
OC[C@H]1O[C@@H](c2ccc(Cl)c(Cc3ccc(O[C@H]4CCOC4)cc3)c2)[C@H](O)[C@@H](O)[C@@H]1O  AUC(0-t) (human; oral; 2.5 mg; single dose): 0.402 µM·h
COc1ccc(-n2nc(C(N)=O)c3c2C(=O)N(c2ccc(N4CCCCC4=O)cc2)CC3)cc1  AUC(0-t) (male human; oral; 2.5 mg; single dose): 430 ng·h/mL
NS(=O)(=O)c1ccc(NC(=O)Nc2ccc(F)cc2)cc1  AUC(0-t) (human; oral; 1000 mg; multiple doses, once daily): 70700 ng·h/mL
C=CC(=O)N1CCC(Oc2cc3c(Nc4ccc(Cl)c(Cl)c4F)ncnc3cc2OC)CC1  AUC(0-t) (human; oral; 16 mg; single dose, fed): 474 ng·h/mL
COc1ccc([C@@H]2CN(C(=O)[C@@H](O)CO)C[C@@]2(C)[C@@H](C)O)cc1OC1CN(c2ccc(C)cn2)C1  AUC(0-t) (human; oral; 0.5 mg; single dose, healthy volunteers): 188 ng·h/mL
C[C@@]1(c2cc(NC(=O)c3ccc(C#N)cn3)ccc2F)C=CSC(N)=N1  AUC(0-t) (human; oral; 10 mg; single dose): 1000 ng·h/mL
COCCOc1cnc2ccn([C@H](C)c3nnc4c(F)cc(-c5cnn(C)c5)cn34)c(=O)c2c1  AUC(0-t) (human; oral; 150 mg; multiple doses, once daily, patients): 31900 ng·h/mL
